Assays:
Assay type in all cases: functional, cell-based
MDA-MB-435 = assay: Cytotoxicity against human MDA-MB-435 cells assessed as cell viability after 72 hrs by commercial absorbance assay; conditions: MDA-MB-435, 72 h
Summary of the method: (§1)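 Cells from ATCC grown at 37°C, 5% CO₂ in RPMI 1640 with 10% FBS, penicillin 100 units/mL and streptomycin 100 µg/mL. Log-phase cells were trypsinized, washed twice, seeded at 5,000/well and incubated overnight. Samples in DMSO were added at 20, 4, 0.8, 0.16 and 0.032 µM (0.5% DMSO) for 72 h at 37°C. Viability was read by CellTiter 96 AQueous One absorbance; IC₅₀ relative to DMSO control.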

OVCAR-3 = assay: Cytotoxicity against human OVCAR3 cells assessed as cell viability after 72 hrs by commercial absorbance assay; conditions: OVCAR-3, 72 h; summary of the method: as §1
MDA-MB-231 = assay: Cytotoxicity against human MDA-MB-231 cells assessed as cell viability after 72 hrs by commercial absorbance assay; conditions: MDA-MB-231, 72 h; summary of the method: as §1

Row | SMILES | IC50 (MDA-MB-435) [µM] | IC50 (OVCAR-3) [µM] | IC50 (MDA-MB-231) [µM]
1 | C[C@@]12CC[C@@H]3C(=C[C@H]4OC(=O)[C@]5(C)[C@H]4[C@]34CCC5(O)OC4)[C@]1(O)OC[C@H]2O | 1.25 | 7.55 | 7.3
2 | C[C@@]12CC[C@@H]3C(=C[C@H]4OC(=O)[C@]5(C)[C@H]4[C@]34CCC5(O)OC4)[C@@H]1OC[C@H]2O | 1.65 | 4.12 | 3.74
3 | C[C@]12C(=O)O[C@@H]3C[C@H]4C5=C(CC[C@H]4[C@@]4(CCC1(O)OC4)[C@@H]32)C(=O)CO5 | 0.66 | 1.05 | 0.67
4 | C[C@]12C(=O)O[C@@H]3C[C@H]4c5occc5C(=O)C[C@H]4[C@@]4(COC1(O)C[C@@H]4O)[C@@H]32 | 6.44 | 18.7 | 10.8
5 | C[C@]12C(=O)O[C@@H]3Cc4c(ccc5ccoc45)C4(CCC1(O)OC4)[C@@H]32 (stereo partly specified) | > 20 | 17.8 | > 20
6 | COc1cc2c(c3occc13)C[C@H]1OC(=O)[C@]3(C)[C@H]1C21CCC3(O)OC1 (stereo partly specified) | > 20 | > 20 | > 20
7 | COc1cc2c(c3occc13)C[C@H]1OC(=O)[C@]3(C)[C@H]1[C@@]21CO[C@](O)(C1)[C@@H]3O | > 20 | > 20 | > 20
8 | COc1cc2c(c3occc13)C[C@H]1OC(=O)[C@]3(C)[C@H]1[C@@]21CO[C@](O)(C1)[C@H]3O | > 20 | > 20 | > 20
9 | C[C@]12C(=O)O[C@@H]3C[C@H]4c5occc5C(=O)C[C@H]4C4(CCC1(O)OC4)[C@@H]32 (stereo partly specified) | > 20 | > 20 | > 20
10 | C[C@]12C(=O)O[C@@H]3C[C@@]4(O)c5occc5C(=O)C[C@H]4C4(CCC1(O)OC4)[C@@H]32 (stereo partly specified) | 6.16 | 10.5 | 8.94
11 | C[C@]12C(=O)O[C@@H]3C[C@@H]4[C@@H](CCC5=CC(=O)O[C@@H]54)C4(CCC1(O)OC4)[C@@H]32 (stereo partly specified) | > 20 | > 20 | > 20
12 | CC[C@]1(O)C[C@@H]2CN(CCc3c([nH]c4ccccc34)[C@@](C(=O)OC)(c3cc4c(cc3OC)N(C)[C@H]3[C@@](O)(C(=O)OC)[C@H](OC(C)=O)[C@]5(CC)C=CCN6CC[C@]43[C@@H]65)C2)C1 [VINBLASTINE] | 0.00049 | 0.00182 | 0.00878

— ChEMBL document CHEMBL3580583, “17-Norpimaranes and (9βH)-17-Norpimaranes from the Tuber of Icacina trichantha” (J Nat Prod, 2015)
